Source: ChEMBL document CHEMBL3797174, “Iodine catalyzed simple and efficient synthesis of antiproliferative 2-pyridones” (Bioorg Med Chem Lett, 2016)
pIC50: −log10 of the molar value.

How the values were obtained:
[1] = test system: HepG2; assay: Cytotoxicity against human HepG2 cells assessed as inhibition of cell proliferation after 24 hrs by MTT assay; type: functional, cell-based; details: HepG2, 24 h
Method in brief: (§1)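 MTT reduction by viable cells; formazan dissolved in DMSO, absorbance read at 570 nm. […] Values expressed as IC50 (µM).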

[2] = test system: A549; assay: Cytotoxicity against human A549 cells assessed as inhibition of cell proliferation after 24 hrs by MTT assay; type: functional, cell-based; details: A549, 24 h; method in brief: as §1
[3] = test system: MCF7; assay: Cytotoxicity against human MCF7 cells assessed as inhibition of cell proliferation after 24 hrs by MTT assay; type: functional, cell-based; details: MCF7, 24 h
[4] = test system: MRC5; assay: Cytotoxicity against human MRC5 cells assessed as cell viability after 24 hrs by MTT assay; type: cell-based; details: MRC5, 24 h; method in brief: as §1
[5] = Cytotoxicity against human SKOV3 cells assessed as inhibition of cell proliferation after 24 hrs by MTT assay; type: functional, cell-based; details: SK-OV-3, 24 h; method in brief: as §1
[6] = test system: MCF7; assay: Induction of apoptosis in human MCF7 cells assessed as increase in caspase 3 activation at 8 to 12 uM using AFC-conjugated […] as substrate after 24 to 48 hrs by fluorescence analysis relative to control; type: functional
[7] = test system: MCF7; assay: Induction of apoptosis in human MCF7 cells assessed as increase in caspase 9 activation at 8 to 12 uM using AFC-conjugated […] as substrate after 24 to 48 hrs by fluorescence analysis relative to control; type: functional

SMILES: CCOC(=O)c1c(C)[nH]c(=O)c(C#N)c1-c1ccc(OC)cc1
- pIC50 [1]: 4.29
- pIC50 [2]: 4.60
- pIC50 [3]: 4.44
- pIC50 [4]: 3.72
- pIC50 [5]: < 4.00

SMILES: CCOC(=O)c1c(C)[nH]c(=O)c(C#N)c1-c1ccc(F)cc1
- pIC50 [1]: 4.73
- pIC50 [2]: 4.81
- pIC50 [3]: 4.64
- pIC50 [4]: 3.83
- pIC50 [5]: < 4.00

SMILES: CCOC(=O)c1c(C)[nH]c(=O)c(C#N)c1-c1ccc(Br)cc1
- pIC50 [1]: 4.18
- pIC50 [2]: < 4.00
- pIC50 [3]: 4.50
- pIC50 [4]: 3.51
- pIC50 [5]: < 4.00

SMILES: CCOC(=O)c1c(C)[nH]c(=O)c(C#N)c1-c1ccco1
- pIC50 [1]: 4.24
- pIC50 [2]: < 4.00
- pIC50 [3]: 4.76
- pIC50 [4]: 3.39
- pIC50 [5]: 4.12

SMILES: CCOC(=O)c1c(C)[nH]c(=O)c(C#N)c1-c1cc(OC)c(OC)c(OC)c1
- pIC50 [1]: 4.68
- pIC50 [2]: 4.63
- pIC50 [3]: 4.74
- pIC50 [4]: 3.60
- pIC50 [5]: < 4.00

SMILES: CCOC(=O)c1c(C)[nH]c(=O)c(C#N)c1-c1ccccc1
- pIC50 [1]: 4.42
- pIC50 [2]: < 4.00
- pIC50 [3]: 4.66
- pIC50 [4]: 3.66
- pIC50 [5]: < 4.00

SMILES: CCOC(=O)c1c(C)[nH]c(=O)c(C#N)c1-c1cccc2ccccc12
- pIC50 [1]: 4.49
- pIC50 [2]: 4.62
- pIC50 [3]: 4.50
- pIC50 [4]: 3.71
- pIC50 [5]: < 4.00

SMILES: CCOC(=O)c1c(C)[nH]c(=O)c(C#N)c1-c1ccccc1Cl
- pIC50 [1]: 4.47
- pIC50 [2]: 4.60
- pIC50 [3]: 4.60
- pIC50 [4]: 3.64
- pIC50 [5]: < 4.00

SMILES: CCOC(=O)c1c(C)[nH]c(=O)c(C#N)c1-c1ccc([N+](=O)[O-])cc1
- pIC50 [1]: 4.66
- pIC50 [2]: < 4.00
- pIC50 [3]: 4.09
- pIC50 [4]: 2.65
- pIC50 [5]: < 4.00

SMILES: CCOC(=O)c1c(C)[nH]c(=O)c(C#N)c1-c1ccc(C)cc1
- pIC50 [1]: 4.92
- fold change (FC) [6]: 2
- pIC50 [2]: 4.80
- pIC50 [3]: 5.10
- pIC50 [4]: 3.36
- fold change (FC) [7]: 2
- pIC50 [5]: < 4.00

SMILES: COc1cccc2c1C(=O)c1c(O)c3c(c(O)c1C2=O)C[C@@](O)(C(=O)CO)C[C@@H]3O[C@H]1C[C@H](N)[C@H](O)[C@H](C)O1 [DOXORUBICIN]
- pIC50 [1]: 5.47
- pIC50 [2]: 6.64
- pIC50 [4]: 4.05
- pIC50 [5]: 4.60

SMILES: CCOC(=O)c1c(C)[nH]c(=O)c(C#N)c1-c1ccc2c(c1)OCO2
- pIC50 [1]: < 4.00
- pIC50 [2]: 4.56
- pIC50 [3]: 4.47
- pIC50 [4]: 3.72
- pIC50 [5]: < 4.00

SMILES: CCOC(=O)c1c(C)[nH]c(=O)c(C#N)c1-c1ccc(C#N)cc1
- pIC50 [1]: 4.69
- pIC50 [2]: < 4.00
- pIC50 [3]: 5.03
- pIC50 [4]: 2.91
- pIC50 [5]: < 4.00

SMILES: CCOC(=O)c1c(C)[nH]c(=O)c(C#N)c1-c1cccs1
- pIC50 [1]: 4.13
- pIC50 [2]: 4.70
- pIC50 [3]: 4.48
- pIC50 [4]: 3.69
- pIC50 [5]: 4.01
